# proCasp7 act = procaspase-7 activators, primary screen, counter-screen for procaspase-3 activator project, biochemical, absorbance, HTS, human; Caspase-7 (Homo sapiens), P55210; recombinant procaspase-7, Ac-DEVD-pNA absorbance 405 nm; D23A/D198A/D206A triple mutant, cannot self-cleave; scale: DMSO 0, 5 µM enzyme 100; activation, % at 8.5 µM; actives 0.093% (n = 330,000); AID 463210, 2010;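 active means percent activation above the screen-wide mean plus 3 SD, cut at about 25% in these data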
# Target sequence (P55210 whole entry D23A/D198A/D206A): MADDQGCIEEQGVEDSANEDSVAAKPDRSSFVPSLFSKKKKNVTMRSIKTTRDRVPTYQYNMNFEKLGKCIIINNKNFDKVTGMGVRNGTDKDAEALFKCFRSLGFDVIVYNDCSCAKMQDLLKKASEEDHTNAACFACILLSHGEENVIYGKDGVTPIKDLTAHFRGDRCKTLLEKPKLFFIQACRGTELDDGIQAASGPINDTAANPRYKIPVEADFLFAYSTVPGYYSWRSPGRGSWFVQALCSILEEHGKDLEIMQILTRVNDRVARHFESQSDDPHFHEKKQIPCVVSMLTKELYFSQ
#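 buffer or medium = Zinc-free HEPES/NaCl buffer, pH 7.4 | material = Procaspase-7 triple mutant (PC-7 D3A) | input = 2 µM procaspase-7 mutant as dispensed | signal = Epi-absorbance of released pNA at 405 nm, two timepoints | timing = 1 h preincubation, 2 h reaction | replicates = singlicate compound testing | evaluation = % activation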
# aDG glyco up = activators of alpha-DG glycosylation, primary screen, uHTS, Pro5-aDG cells, AlphaScreen; alpha-DG glycosylation AlphaScreen (IIH6); 0% Pro5, 100% B10-LARGE cell signal; activation, % at 10 µM; actives 0.22% (n = 360,000); AID 624168, 2012;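 active means activation of at least 8% versus controls, or a plate z-score of at least 8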;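 further: Pro5 are CHO cells carrying HIG-tagged alpha-DG that lacks glycosylation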
# NR3A LBD binder = binders of NR3A ligand-binding domain, primary screen, biophysical, differential scanning fluorimetry, uHTS; AID 1259313, 2017; NR3A LBD differential scanning fluorimetry, Tm shift; 0% = protein alone, 100% = glycine-bound protein; Tm shift relative to glycine control, % at 25 µM; actives 2.5% (n = 340,000); Glutamate receptor ionotropic, NMDA 3A (GRIN3A) ligand-binding domain;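 active means melting temperature shift of at least 10% of the positive control shift, at one fixed dose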
# procasp3 activ = activators of human procaspase-3 D3A mutant, primary screen, biochemical, absorbance, PC-3 D3A mutant, single concentration; recombinant procaspase-3 D3A, Ac-DEVD-pNA absorbance 405 nm; Caspase-3 (Homo sapiens), P42574; actives 0.11% (n = 330,000); AID 463141, 2010; activation, % at 8.5 µM;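 active means activation above the mean of all tested compounds plus 3 SD, cut at about 21% in these data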;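 further: 0% = DMSO alone and 100% = DMSO wells spiked with extra 5 µM PC-3 D3A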
# Target sequence (P42574 whole entry D9A/D28A/D175A): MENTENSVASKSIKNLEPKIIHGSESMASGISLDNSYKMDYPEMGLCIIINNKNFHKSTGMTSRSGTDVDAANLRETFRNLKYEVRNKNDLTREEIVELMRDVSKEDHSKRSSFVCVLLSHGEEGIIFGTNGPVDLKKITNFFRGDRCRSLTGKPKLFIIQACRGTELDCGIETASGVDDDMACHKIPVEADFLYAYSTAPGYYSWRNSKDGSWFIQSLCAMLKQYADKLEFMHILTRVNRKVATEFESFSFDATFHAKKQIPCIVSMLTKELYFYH
#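 Assay system: Autoprocessing-dead procaspase-3 D3A mutant enzyme; also added: Ac-DEVD-pNA; doses: one concentration, 8.5 µM nominal, 0.8% DMSO; times: 1 h compound preincubation, 2 h substrate hydrolysis at 25 °C; technique: 405 nm absorbance of p-nitroaniline, reads at 0 and 120 min; measure: % activation between DMSO and enzyme-spiked controls; repeats: single replicate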
# MPTP inh = mitochondrial permeability transition pore inhibitors, primary screen, biochemical, isolated mouse mitochondria, absorbance; inhibition, % at 10 µM; actives 1.4% (n = 360,000); Ca2+ swelling absorbance, 30 min;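 active means inhibition of 50% or more, scaled per plate between neutral and stimulator controls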;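 further: 0% = DMSO wells given calcium and 100% = 1 mM EGTA wells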
# MPTP counter = fluorescence retest of MPTP screen hits in isolated mitochondria, single concentration | shares compounds with MPTP inh | membrane potential, Rhodamine 123 fluorescence | inhibition, % at 10 µM | actives 78% (n = 5,000) | AID 624504, 2012; in the data active means inhibition above about 22%;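 further: 0% = DMSO vehicle and 100% = positive control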
# Active calls of the source: *; nt = no result given. Sampled rows, rich in hits. Any-hit rate of the full collection: about 3.7%.
SMILES,proCasp7 act,aDG glyco up,NR3A LBD binder,procasp3 activ,MPTP inh,MPTP counter
CC(C)(C)N(NC(=O)Nc1ccc(Cl)c(Cl)c1)C(=O)c1ccccc1,-1.2,0.0,5.0,2.7,103.9*,96.9*
C[C@H]1c2cccc(O)c2C(=O)C2C(=O)C3(O)C(=O)C(C(N)=O)C(=O)[C@@H](N(C)C)[C@@H]3[C@@H](O)[C@@H]21 (some centres not stated),-2.5,1.0,-3.5,7.4,89.7*,5.4
CCOC(=O)C1(CCOc2ccccc2)CCN(Cc2cccc(OC)c2OC)CC1,-7.3,0.3,1.4,-0.5,74.7*,32.5*
COc1ccc(OCC(=O)Nc2ccc3oc(-c4ccncc4)nc3c2)cc1,-2.4,-0.2,-10.3,-2.5,4.2,nt
N#C/C(=N/Nc1ccc(S(=O)(=O)N2CCOCC2)cc1)C(N)=O,-7.3,-0.5,2.1,-2.2,-0.8,nt
Cc1ccc(-c2noc(CCC(=O)NCCCN3CCN(c4cccc(Cl)c4)CC3)n2)cc1,2.2,6.9,-18.6,0.9,94.1*,14.4
C=CCn1c(Cc2cccs2)nnc1SCC(=O)c1ccc(F)cc1,-1.2,0.2,-0.3,-6.0,1.7,nt
CC(C)C[C@H]1CN(CCCC[C@@H]2CNC(=O)C(=O)N2CCc2ccccc2)C(=O)C(=O)N1CCC1CCCCC1,nt,-0.2,nt,nt,-1.1,nt
NS(=O)(=O)c1cccc(NC(=O)CSc2nnc(NC3CC3)s2)c1,nt,-0.2,nt,nt,-0.7,nt
COCc1cccc(-c2csc(C(C)(NC(C)=O)c3ccccc3)n2)c1 (configuration not stated),nt,0.2,nt,nt,-1.5,nt
CC(=O)c1c(C)[nH]c(C(=O)OCC(=O)Nc2ccc(C)cc2[N+](=O)[O-])c1C,-6.2,6.5,-0.4,-1.4,99.9*,90.3*
CSc1ccccc1C(=O)OCC(=O)NC1CC1,nt,-0.2,nt,nt,-0.9,nt
CSC1=NSC2=NC(=O)/C(=C\c3ccc(OC(=O)c4ccco4)cc3)C(=N)N12,-11.7,-0.3,1.1,5.4,-0.7,nt
Cc1cc(/C=N/n2cnnc2)c(C)n1-c1ccc(OCc2ccc(Cl)cc2)cc1,-0.5,4.8,-2.5,-5.3,113.9*,100.4*
Fc1cc(F)cc(NC(=S)Nc2ccccc2N2CCOCC2)c1,-0.6,0.2,0.5,2.9,94.3*,101.7*
CCc1cc(=O)oc2cc(C)cc(OC(C)C(=O)NCCCN3CCOCC3)c12 (configuration not stated),0.6,0.1,0.4,3.7,0.3,nt
CCCCc1c(-c2ccccc2OC)ncn1CCc1ccccc1Cl,nt,1.3,nt,nt,12.8,nt
O=C(Cc1csc(NC(=O)Nc2cccc(Cl)c2)n1)NC1CCCC1,-1.1,-0.1,-0.1,-1.3,78.6*,73.1*
CC(C)(C=O)C1=CC(=O)c2ccccc2C1=O,-30.7,-0.5,11.2*,-21.9,99.7*,0.9
Cc1ccccc1NS(=O)(=O)c1ccc(C(=O)N(C)CC(=O)Nc2ccccc2Br)cc1,10.7,0.1,3.0,-3.6,0.9,nt
N#Cc1ccc(NC(=O)Nc2ccc(Cl)cc2)cc1,1.6,2.3,34.5*,-6.9,105.0*,88.9*
O=C(Nc1cc(S(=O)(=O)Nc2ccc(Cl)cc2)ccc1O)c1ccc(S(=O)(=O)N2CCCCCC2)cc1,-20.2,-0.2,29.6*,1.2,90.9*,41.6*
CCOC(=O)c1c(NC(=O)CSc2nc3ccccc3s2)sc(C(C)=O)c1C,4.6,1.8,-1.3,3.6,85.7*,50.1*
CCNC(=O)C1(C)CCCN(C(=O)c2oc3ccccc3c2C)C1 (configuration not stated),nt,0.7,nt,nt,0.1,nt
Cc1ccccc1CNC(=O)c1ccc2sc([C@H]3C[C@H](O)[C@@H](CO)O3)nc2c1,nt,-0.1,nt,nt,-0.1,nt
SMILES,proCasp7 act,aDG glyco up,NR3A LBD binder,procasp3 activ,MPTP inh,MPTP counter
CCN(Cc1ccncc1)Cc1ccc(OC)c(OC)c1,-15.7,0.0,2.4,-9.4,21.4,nt
C=CCN1C(=O)c2ccc(C(=O)N(C)CC(=O)Nc3ccc(Br)cc3C)cc2C1=O,-2.4,-0.3,4.8,2.5,-1.5,nt
O=C(Nc1ccc(Cl)c([N+](=O)[O-])c1)C(Sc1ccccc1)c1ccccc1 (configuration not stated),-9.6,1.6,27.6*,-1.9,105.2*,80.3*
Cc1ccc(CNc2nc(C)nc3sc4c(c23)CCC4)cc1,-0.8,3.3,-1.5,-1.5,61.8*,81.4*
C=CC[C@@H](CC(=O)NCCO)C(=O)NC[C@H](OC(=O)[C@@H](CC=C)Cc1ccc(F)cc1)c1ccccc1,18.2,-0.2,0.5,1.1,-1.8,nt
Cc1cc(C)cc(OCC(=O)N2N=C(C(F)(F)F)CC2(O)C(C)(C)C)c1 (configuration not stated),5.0,0.2,-4.8,-4.0,56.8*,43.0*
COC(=O)c1ccc(COc2ccccc2/C=C(\C#N)C(=O)Nc2ccc(C)cc2C)cc1,14.1,-0.4,4.4,-3.8,0.8,nt
CC(C)Oc1cccc(C(=O)N/N=C/c2coc3ccccc3c2=O)c1,nt,-0.1,0.7,nt,-0.6,nt
COc1ccc(NCC(=O)Nc2ccc(C#N)cc2)cc1Cl,-4.0,0.1,8.2,-13.7,76.3*,84.4*
O=C(Nc1ccc(Cl)c(Cl)c1)Nc1ccc(N2CCCC2)c(S(=O)(=O)Nc2ccccc2Cl)c1,-9.2,-0.6,30.1*,-12.9,99.9*,49.3*
O=C(NCCc1ccc(Cl)cc1)Nc1cccc(Cl)c1,7.9,0.1,20.5*,-1.8,94.9*,93.5*
COc1ccc(S(=O)(=O)N2CCCCCC2)cc1NC(=O)c1ccccc1F,-6.8,0.6,1.2,19.2,-2.1,nt
COc1cccc(NC(=O)CSc2ncnc3c2cnn3Cc2ccccc2)c1,-0.4,-0.2,-5.8,3.8,55.2*,39.5*
Cc1cc(C(C)(C)C)nc2[nH]n(-c3ccccc3)c(=O)c12,1.8,-0.1,1.6,1.6,4.8,nt
CCN(CC)c1ccc(/C=C2/C(=O)c3ccc(C(=O)O)cc3C2=O)cc1,-5.8,0.0,6.8,1.1,71.8*,-34.3
O=C(Nc1cc(S(=O)(=O)N2CCCCC2)ccc1Cl)c1ccccc1NS(=O)(=O)c1ccc(F)cc1,8.8,0.1,20.8*,-3.4,97.1*,60.2*
CCCN(C(=O)/C=C/c1ccc(S(=O)(=O)N(CC)CC)cc1)C1CCS(=O)(=O)C1 (configuration not stated),5.4,-0.2,-2.2,6.4,-1.9,nt
O=S1(=O)c2cccc3cccc(c23)N1Cc1nnc(-c2ccccc2Br)o1,4.9,2.7,-2.1,8.0,76.2*,47.2*

# Compound activity: PubChem, several laboratories
